Sampled rows, rich in hits. Any-hit rate of the full collection: about 3.8%.
Lipid droplet – inhibitors of hepatocyte lipid droplet formation, primary screen, imaging, high-throughput imaging, BODIPY stain; AID 1656, 2009; actives 0.4% (n = 240,000); AML12 mouse hepatocytes, oleate lipid droplets; inhibition, % at 6.5 µM;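 active = lipid droplet intensity inhibited by at least 50%, with more than 500 cells counted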
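Assay system: AML12 mouse liver cells | Compound dosing: One dose, 6.5 µM compound | Read-out basis: Droplet intensity reduction, % inhibition | Measured by: Fluorescence imaging, 20x objective, two fields per well | Schedule: Overnight treatment with compound plus oleate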
HSF1 inhib – HSF1 inhibitors in luciferase reporter cells, primary screen, cell-based, NIH3T3, luminescence | NIH3T3-HGL HSE-luciferase, MG132-induced, luminescence 8 h; stronger effect = lower value | activity change, negative = inhibition, % at 7.5 µM (by protocol) | actives 0.77% (n = 300,000);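 active = more than half of replicate wells show activity change below -50%, luminescence cut by over half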;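 note: luciferase reports HSF-1 transcriptional activity via heat shock element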
HCV NS3 hel inh – inhibitors of HCV NS3 helicase, primary screen, biochemical, Cy5 molecular beacon fluorescence. NS3 helicase DNA unwinding. AID 1800, 2009. inhibition, % at 10.9 µM. actives 0.56% (n = 290,000). Hepatitis C virus NS3 helicase;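 active = inhibition above the mean of all tested compounds plus 3 SD, set per campaign, cut at about 35% in these data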
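System: Hepatitis C virus NS3 helicase domain fragment enzyme | Reagent: Annealed dual-labelled DNA beacon duplex, ATP-started | Compound dosing: 10.9 µM single point, 0.8% DMSO | Incubation: 1 h reaction at 25 °C, ATP-initiated | Technique: Cy5 fluorescence | Evaluation: Percent inhibition from t60/t0 fluorescence ratio | Benchmarks: Low DMSO, high thioflavine S at 110 µM | Replication: Singlicate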
HSF1 activator – HSF-1 activators, primary screen, NIH3T3-HGL cells, MG132 stress, luminescence, single point. AID 504408, 2011. NIH3T3-HGL HSF-1 luciferase reporter, 8 h; 100% = twice DMSO control signal. activation, % at 9 µM. actives 1.7% (n = 300,000);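 active = mean replicate activation of at least 50% with a set share of replicates each reaching 50%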
HSP90 refold inh – HSP90 inhibitors, primary screen, cell lysate, luminescence | Rabbit reticulocyte lysate, luciferase refolding luminescence, 3 h | inhibition, % at 5.6 µM | Heat shock protein HSP 90 (rabbit reticulocyte lysate; luciferase refolding) | AID 1789, 2009 | actives 0.91% (n = 290,000);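 active = inhibition above the screen-wide mean plus 3 SD, computed separately per campaign, cut at about 16% in these data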;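 note: inhibitors lower the luminescence because luciferase stays unfolded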
Each line names hits and unclear results; the compound was inactive in the other large screens.

CC1CCCC(C)N1C(=O)COC(=O)CNC(=O)c1sc2ccccc2c1Cl (stereo not drawn)	none (no result: Lipid droplet, HCV NS3 hel inh, HSP90 refold inh)
CCCCN(CC)c1nc(N)c2c(N)nc(OCC)cc2c1C#N	HSF1 activator 57
CCCc1cc(C(=O)NNC(=S)NC2CCCCC2)cs1	none
CC(=Nc1ccccc1)C1=C(O)CCCC1=O	HSF1 activator 63
COc1c(C)cccc1C(=O)Nc1ccc(N2CCOCC2)c(Cl)c1	HSF1 activator 60
Cc1cccc(-[n+]2c(C)cc(C)c3c(=O)[nH]c(=O)[nH]c32)c1	HSF1 activator 63.2
CC(=O)N1CCc2c(sc(NC(=O)CS(=O)(=O)c3ccc(F)cc3)c2C(N)=O)C1	none (no result: Lipid droplet, HCV NS3 hel inh, HSP90 refold inh)
CCOc1ccc(CCNC(=O)COC(=O)Cc2ccc(OC)c(OC)c2)cc1OCC	none (no result: Lipid droplet, HCV NS3 hel inh, HSP90 refold inh)
O=C(OCC#CCSc1nnc(-c2cccc3ccccc23)o1)c1cccs1	none (no result: Lipid droplet)
O=C1CC2(CCOCC2)Oc2ccc3ccccc3c21	none (no result: Lipid droplet, HCV NS3 hel inh, HSP90 refold inh)
Cc1cc(C)c(C)c(S(=O)(=O)N2CCC(C(=O)Nc3ccncc3)CC2)c1C	none
O=C(Nc1cccc(S(=O)(=O)N2CCCCC2)c1)c1ccc([N+](=O)[O-])o1	HSF1 activator 74
O=C(CNC(=O)c1ccco1)Nc1ccc2c(c1)OCCO2	HSF1 inhib -67 (no result: Lipid droplet, HCV NS3 hel inh, HSP90 refold inh)
O=[N+]([O-])c1cccc(C(=Nc2ccc(Cl)cc2)NO)c1	none
O=C(NCc1cccnc1)c1ccc([N+](=O)[O-])o1	HSF1 activator 70
O=C(CN(Cc1ccc(Cl)cc1)C(=O)c1csnn1)NCc1ccc(F)cc1	none
CCC(=O)Nc1ccc(C2=Nn3c(nnc3C(C)C)SC2)cc1	none
Cn1c(SCC(=O)NCC2CCCO2)ncc(C(=O)Nc2ccc(F)cc2)c1=O (stereo not drawn)	HSF1 activator 67 (no result: Lipid droplet, HCV NS3 hel inh, HSP90 refold inh)
S=C(NCCc1ccccc1)Nc1ccc(N2CCCCC2)cc1	none
CN(C(=O)COC(=O)CCC(=O)c1ccc(Cl)cc1)c1c(N)n(Cc2ccccc2)c(=O)[nH]c1=O	none (no result: Lipid droplet, HCV NS3 hel inh, HSP90 refold inh)
CCc1ccc(N2CC(C(=O)N/N=C/c3cc([N+](=O)[O-])ccc3O)CC2=O)cc1 (stereo not drawn)	HSF1 inhib -55
C=CCn1c(CCNC(=O)c2ccc(Cl)c(Cl)c2)nnc1SCCOc1ccc(OC)cc1	HSF1 activator 128 (no result: Lipid droplet)
CCOC(=O)Cn1nc(C)c(NC(=O)COc2ccc([N+](=O)[O-])cc2)c1C	HSF1 inhib -53
On1c(-c2ccccc2)nc2ccc(Cl)cc21	HSF1 activator 54 (no result: Lipid droplet)
O=C(NC(=S)N1CCN(c2c(Cl)cccc2[N+](=O)[O-])CC1)c1cccs1	HSF1 inhib -95
Cc1cc(C)nc(N2CCCC(C(=O)Nc3ccc4nc(C)c(C)nc4c3)C2)n1 (stereo not drawn)	HSF1 activator 56.6 (no result: Lipid droplet)
CCS(=O)(=O)c1nc(S(=O)(=O)c2ccc(C)cc2)c(N2CCC(C)CC2)s1	HSF1 inhib -89
CCOc1nc(OCC)c2cnn(C)c2n1	none
CCn1cc(CN2N=C(C)CC2c2ccccc2)c(C)n1 (stereo not drawn)	none
CCCCc1c(C)nc2ccc(OC)cc2c1SCCC(=O)O	none (no result: Lipid droplet, HCV NS3 hel inh, HSP90 refold inh)
CCC(=O)c1ccc(OCC(=O)Nc2ccccc2C(=O)N2CCCCC2)cc1	none (no result: Lipid droplet, HCV NS3 hel inh, HSP90 refold inh)
Cc1ccc(S(=O)(=O)N(C)c2ccccc2C(=O)Nc2ccc(F)cc2F)cc1	none
COc1ccc(NS(=O)(=O)c2csc(C(N)=O)c2)cc1	none
O=C(NCCc1ccccn1)c1nc(Cn2cc(Br)cn2)no1	none
Cc1ccc(S(=O)(=O)N(CC#N)CC#N)cc1	none
Nc1nc(-c2ccccc2)c(-c2ccccc2)s1	none (no result: Lipid droplet)
CCN(CC)c1ccc(NC(=O)c2c(C)noc2C)cc1	none
COc1cc(/C=C2/CCc3ccccc3C2=O)cc(OC)c1OC	HSF1 activator 73
CCc1cccc(C)c1NC(=O)C1CCCO1 (stereo not drawn)	none (no result: Lipid droplet)
CC(C)CC(NC(=O)CCC(=O)OCC(=O)[C@@]1(O)CCC2[C@@H]3CCC4=CC(=O)C=C[C@]4(C)C3[C@@H](O)C[C@@]21C)C(=O)O (stereo partly drawn)	HSF1 inhib -53.3
C/C(=N\NC(=O)CCc1ccc(S(=O)(=O)N2CCOCC2)cc1)c1ccc(Br)cc1	HSF1 activator 60.8
CC1CC1C(=O)Nc1nc2ccc(Cl)cc2s1 (stereo not drawn)	HSF1 activator 61.1 (no result: Lipid droplet, HCV NS3 hel inh, HSP90 refold inh)
CC(=O)SC(C[N+](=O)[O-])c1cn(C(C)=O)c2ccccc12 (stereo not drawn)	HSF1 activator 204 (no result: Lipid droplet)
CCCC(=O)N1CCN(c2ccc(NC(=O)c3cccs3)cc2)CC1	HSF1 activator 53
CC(=O)/C(=N\Nc1ccccc1Cl)Sc1cccc2cccnc12	HSF1 activator 143
COc1ccc(N2C(=O)N(Cc3ccc(C)cc3)c3ccccc3S2(=O)=O)cc1	HSP90 refold inh 27
CC(O)CNC(=O)C1CCN(Cc2ccc(OCc3ccccc3)cc2)CC1 (stereo not drawn)	none (no result: Lipid droplet)
Cc1ccc(N(CC(=O)NCc2ccccc2)C(=O)c2csnn2)cc1	none
O=C(CNS(=O)(=O)c1ccccc1F)Nc1ccc(N2CCOCC2)cc1	HSF1 inhib -88
COc1ccccc1NC(=O)c1nc(S(=O)(=O)Cc2ccccc2)ncc1Cl	HSF1 inhib -87
COc1ccc(OC)c(C2C(C(=O)Nc3nc4ccccc4s3)=C(C)NC3=C2C(=O)CCC3)c1 (stereo not drawn)	HSF1 activator 75 (no result: Lipid droplet)
c1ccc(CNc2nc3ccccc3n3cnnc23)cc1	HSP90 refold inh 16 (no result: Lipid droplet)
CC(=O)Nc1cccc(C(=O)N/N=C/c2cccnc2)c1	none
Cc1cc(F)ccc1NC(=O)c1cc(S(=O)(=O)N2CCc3ccccc32)cn1C	none
O=C(CCc1nnc(CCCc2ccccc2)o1)NC(C1CC1)C1CC1	HSF1 activator 64.9
O=C(CCN1CCOCC1)c1ccc2c(c1)OCCO2	none
Cc1cccc(NC(=O)CCNC(=O)c2ccco2)c1	HSF1 activator 58
N#C/C(=C/c1ccc(N2CCCCCC2)o1)c1ccc(F)cc1	HSF1 activator 114.5 (no result: Lipid droplet)
Cc1n[nH]c(C)c1S(=O)(=O)N1CCc2ccccc2C1	none
COc1ccc(C(=O)NCCCNC(=O)c2cnccn2)cc1Br	none
COc1ccc(C2=CC(=O)CC(c3ccc(F)cc3)C2)cn1 (stereo not drawn)	HSF1 activator 61 (no result: Lipid droplet, HCV NS3 hel inh, HSP90 refold inh)
CN(C(=O)COC(=O)c1ccc(Br)c([N+](=O)[O-])c1)c1c(N)n(Cc2ccccc2)c(=O)[nH]c1=O	none (no result: Lipid droplet, HCV NS3 hel inh, HSP90 refold inh)
O=c1[nH]c(SCc2ccc(Cl)cc2)nc2ccccc12	HSF1 activator 66
CC(=O)N[C@@H](Cc1c[nH]c2ccccc12)C(=O)NCCc1ccc(S(N)(=O)=O)cc1	none
CCOc1ccc(C(CC(=O)O)NC(=O)C(CC)c2ccccc2)cc1 (stereo not drawn)	none
O=C(CN1CCOCC1)Nc1ccc(-c2nc3ccccc3[nH]2)cc1	HSF1 activator 56.3 (no result: Lipid droplet)
